One assay has as its system RAW264.7. In words: Inhibition of LPS-induced COX2 expression in mouse RAW264.7 cells at 34 uM treated 15 mins before LPS challenge measured after 18 hrs by Western blotting relative to control. Format: functional. In outline: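 RAW 264.7 cells pretreated 15 min with compound (34 μM), then LPS 1 μg/mL for 18 h. Lysates (30 μg protein) run on 8% SDS-PAGE and transferred to PVDF. Blocked in 5% milk/TBST, probed for iNOS and COX-2 with HRP secondary, ECL detection, β-actin internal control. Band density relative to LPS-treated control; duplicate experiments.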
(In general: In western blotting, separated proteins are transferred to a membrane and probed.)

In assay [1] the target is T1, Nitric oxide synthase, inducible (Mus musculus) (UniProt P29477).
T1 sequence (whole entry): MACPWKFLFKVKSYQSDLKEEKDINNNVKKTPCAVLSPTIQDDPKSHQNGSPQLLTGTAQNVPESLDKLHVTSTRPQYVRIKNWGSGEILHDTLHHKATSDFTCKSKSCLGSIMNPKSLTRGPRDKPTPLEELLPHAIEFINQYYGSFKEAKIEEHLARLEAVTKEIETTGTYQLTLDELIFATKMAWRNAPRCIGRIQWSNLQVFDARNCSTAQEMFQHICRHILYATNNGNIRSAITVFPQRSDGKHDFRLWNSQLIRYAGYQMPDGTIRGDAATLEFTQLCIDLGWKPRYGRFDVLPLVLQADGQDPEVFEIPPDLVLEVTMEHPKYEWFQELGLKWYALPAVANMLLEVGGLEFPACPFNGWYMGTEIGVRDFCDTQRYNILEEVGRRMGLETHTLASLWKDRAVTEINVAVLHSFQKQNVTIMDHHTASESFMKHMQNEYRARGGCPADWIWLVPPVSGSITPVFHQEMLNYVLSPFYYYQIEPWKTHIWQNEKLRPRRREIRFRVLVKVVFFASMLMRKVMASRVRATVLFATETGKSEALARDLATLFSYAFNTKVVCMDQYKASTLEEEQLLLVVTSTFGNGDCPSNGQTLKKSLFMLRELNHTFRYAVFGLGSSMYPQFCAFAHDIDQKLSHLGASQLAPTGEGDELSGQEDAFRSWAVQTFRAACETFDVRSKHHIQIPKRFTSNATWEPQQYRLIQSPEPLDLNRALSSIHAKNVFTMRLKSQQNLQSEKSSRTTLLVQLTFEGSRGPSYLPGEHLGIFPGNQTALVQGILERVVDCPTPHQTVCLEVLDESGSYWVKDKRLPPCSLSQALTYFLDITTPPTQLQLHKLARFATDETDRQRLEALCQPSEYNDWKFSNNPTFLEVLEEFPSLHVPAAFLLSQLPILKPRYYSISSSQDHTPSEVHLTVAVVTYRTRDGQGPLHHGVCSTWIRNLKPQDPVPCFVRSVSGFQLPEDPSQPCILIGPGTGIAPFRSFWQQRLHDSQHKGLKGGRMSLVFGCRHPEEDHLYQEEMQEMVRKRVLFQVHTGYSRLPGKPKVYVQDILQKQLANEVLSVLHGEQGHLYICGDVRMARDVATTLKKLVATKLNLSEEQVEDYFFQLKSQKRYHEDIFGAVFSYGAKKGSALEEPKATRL
Description: Inhibition of iNOS-mediated nitric oxide production in mouse RAW 264.7 cells at 34 uM pretreated 30 mins measured after 20 hrs by Griess reaction method relative to control. The class given is cell-based. In outline:
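RAW 264.7 macrophages seeded at 1 × 10⁵ cells/well for 24 h. Compounds in phenol red-free DMEM added 30 min before LPS (1 μg/mL), then 20 h further incubation. Nitrite in medium measured by Griess reagent at 540 nm against a sodium nitrite standard curve; inhibition at 34 μM.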

Assay [2] addresses T1, Nitric oxide synthase, inducible (Mus musculus). In words: Inhibition of iNOS-mediated nitric oxide production in LPS-stimulated mouse RAW 264.7 cells at 34 uM pretreated 30 mins before LPS challenge measured after 20 hrs by Griess reaction method relative to control. Format: cell-based. Background: Nitrite, measured by Griess reagent, commonly stands in for NO production.

Assay [3] concerns the target T2, Prostaglandin G/H synthase 2 (Homo sapiens, UniProt P35354).
T2 sequence (P35354 whole entry): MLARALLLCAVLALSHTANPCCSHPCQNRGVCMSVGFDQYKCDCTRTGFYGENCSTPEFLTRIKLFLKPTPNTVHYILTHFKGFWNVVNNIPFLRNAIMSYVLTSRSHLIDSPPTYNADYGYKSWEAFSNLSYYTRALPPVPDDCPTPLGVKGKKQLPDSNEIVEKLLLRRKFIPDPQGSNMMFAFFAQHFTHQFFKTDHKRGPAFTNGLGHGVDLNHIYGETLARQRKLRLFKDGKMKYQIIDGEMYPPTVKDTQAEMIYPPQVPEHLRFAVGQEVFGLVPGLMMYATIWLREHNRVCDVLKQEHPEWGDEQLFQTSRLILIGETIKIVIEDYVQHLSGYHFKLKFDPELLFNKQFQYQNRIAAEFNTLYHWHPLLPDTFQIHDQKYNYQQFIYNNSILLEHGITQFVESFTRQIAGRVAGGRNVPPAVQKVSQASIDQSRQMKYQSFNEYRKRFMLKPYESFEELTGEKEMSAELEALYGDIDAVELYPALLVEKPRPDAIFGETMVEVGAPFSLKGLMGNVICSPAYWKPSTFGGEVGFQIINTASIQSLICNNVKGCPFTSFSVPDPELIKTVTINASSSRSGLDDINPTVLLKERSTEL
In words: Inhibition of human recombinant COX2 assessed as PGE2 production after 10 mins by ELISA. (In general: An ELISA detects its analyte on a solid surface through an enzyme-linked reagent.)

The target of assay [4] is T3, Prostaglandin G/H synthase 1 (Ovis aries, UniProt P05979).
T3 sequence (P05979 whole entry): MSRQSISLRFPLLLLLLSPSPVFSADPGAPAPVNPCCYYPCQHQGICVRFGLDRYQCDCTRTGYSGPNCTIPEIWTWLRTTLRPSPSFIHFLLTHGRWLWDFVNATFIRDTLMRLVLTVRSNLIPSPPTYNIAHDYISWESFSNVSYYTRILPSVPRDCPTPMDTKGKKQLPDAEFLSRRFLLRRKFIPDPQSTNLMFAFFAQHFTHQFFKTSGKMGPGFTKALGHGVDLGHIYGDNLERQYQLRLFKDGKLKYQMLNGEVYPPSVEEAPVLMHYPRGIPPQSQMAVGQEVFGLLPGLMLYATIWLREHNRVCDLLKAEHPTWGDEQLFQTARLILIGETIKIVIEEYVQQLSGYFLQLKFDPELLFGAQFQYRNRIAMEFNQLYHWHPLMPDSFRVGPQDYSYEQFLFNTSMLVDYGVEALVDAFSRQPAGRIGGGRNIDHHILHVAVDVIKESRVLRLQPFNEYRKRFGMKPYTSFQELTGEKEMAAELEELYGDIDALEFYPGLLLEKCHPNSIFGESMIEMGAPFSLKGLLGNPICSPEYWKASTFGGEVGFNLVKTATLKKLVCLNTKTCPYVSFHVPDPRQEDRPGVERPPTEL
In words: Inhibition of sheep seminal vesicles COX1 assessed as PGE2 production after 10 mins by ELISA. An outline of the steps:
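Sheep seminal vesicle COX-1; reaction started with arachidonic acid, 10 min at room temperature, stopped with 27.8 μM indomethacin. PGE₂ quantified by competitive ELISA (PGE₂-acetylcholinesterase tracer, Ellman's reagent, 412 nm) against a PGE₂ standard curve. Result as % of solvent control; IC₅₀ from dose-response curves.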

As usually defined, the inhibition is the drop in the measured response relative to a control, in per cent. One may read the IC50 as the midpoint of a concentration-inhibition curve.

SMILES strings stand for the structures. Calls of active or inactive are those of the source. The rule behind the calls is not given here.

As for `O=S(=O)([O-])Oc1ccc(/C=C/c2cc(OS(=O)(=O)[O-])cc(OS(=O)(=O)[O-])c2)cc1.[K+].[K+].[K+]`, in the assay with RAW264.7, the “fold change (FC)” value was 0.69. For the same compound, in assay [1], the outcome was inactive. For the same compound, in assay [2], the inhibition was determined as 24.8%.

With `O=S(=O)([O-])Oc1cc(/C=C/c2ccc(O)cc2)cc(OS(=O)(=O)[O-])c1.[K+].[K+]`, the “fold change (FC)” value in the assay with RAW264.7 is given as 0.76. Also, in assay [1], the outcome was inactive. For the same compound, the inhibition in assay [2] came out at 4.8%.

On to `O=S(=O)([O-])Oc1cc(O)cc(/C=C/c2ccc(O)cc2)c1.[K+]`, for which the result in assay [1] was inactive. Also, the inhibition in assay [2] came out at 41%. For the same compound, the IC50 was 7.53 µM in assay [3] and 3.6 µM in assay [4].

On to `O=S(=O)([O-])Oc1ccc(/C=C/c2cc(O)cc(O)c2)cc1.[K+]`, for which the outcome in assay [1] was inactive. Moreover, in assay [2], the inhibition stood at 56.8%. For the same compound, the IC50 is 8.95 µM in assay [3] and 5.55 µM in assay [4].

(Values after ChEMBL document CHEMBL1177719 (J Med Chem, 2010).)
